ABHD5-PLIN5 inh: inhibitors of human ABHD5-perilipin-5 interaction | Q00G26+Q8WTS1 | Split G. princeps luciferase complementation, luminescence, 4 h | inhibition, % at 4 µM | 0.78% of 360,000 active | AID 602281;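 active = inhibition above the mean inhibition across every tested compound plus 3 SD, cut at about 22% in these data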;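 note: 0% = DMSO only wells and the 100% control is not disclosed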
XiGFP reactiv: reactivates the inactive X chromosome in mouse fibroblasts; XiGFP mouse fibroblasts, % GFP-positive cells imaging, 3 d; cells co-treated with 5-aza-dC sensitizer; scaled so ellipticine positive control = 100%; activation, % at 7.58 µM; 0.055% of 360,000 active; AID 743238;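 active = mean normalized replicate activation at least 10% and every replicate at or above 10%; inconclusive = only one of the two criteria met; inactive = mean below 10% and not all replicates reach 10%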;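 note: 0% = median of on-plate neutral control wells and 100% = ellipticine 6 µM median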
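Material: SV40-immortalized XiGFP fibroblast cells, line 68-5-11 | Buffer or medium: DMEM containing 5-aza-dC | Dosing: One concentration, pinned | Times: 3 d treatment, 15 min room-temperature fixation | Controls: Ellipticine 6 µM positive control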
Rpn11 inh: Rpn11 (human) deubiquitinase inhibition | O00487 | inhibition, % at 20 µM | human 26S proteasome, Ub4-pepOG fluorescence polarization; 20S core pre-blocked with epoxomicin | 0.59% of 360,000 active | AID 588493;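 active = inhibition at 20 µM, scaled to each plate's controls, above about 33%, limit read from the data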
NadD inh: blocks S. aureus nicotinate mononucleotide adenylyltransferase | 0.78% of 360,000 active | inhibition, % at 20 µM | purified NadD enzyme, colorimetric absorbance read-out | AID 602399; in the data active = inhibition above about 26%
Rin1 Abl inh: inhibitors of human Rin1-Abl protein interaction; P00519+Q13671; TR-FRET Rin1/Abl binding, biochemical; inhibition, % at 7.35 µM; 0.4% of 360,000 active; AID 588664; in the data active = inhibition above about 5%, passing the limit was not always enough
Numbers without * were called inactive; ? = inconclusive; . = no result given. This is a sample that favours compounds with a hit; in the whole collection about 1.9% have one here.

SMILES	ABHD5-PLIN5 inh	XiGFP reactiv	Rpn11 inh	NadD inh	Rin1 Abl inh
O=S(=O)(c1ccc(F)cc1)N1CCCCN2[C@H](CO)[C@@H](c3ccc(-c4ccccc4)cc3)[C@H]2C1	.	0	.	.	.
COc1ccc(C(=O)Nc2nc(-c3ccc([N+](=O)[O-])cc3)c(-c3ccc(OC)cc3)s2)cc1	8	0	61*	19	2
CCOC(=O)COc1ccccc1/C=C1/NC(=O)NC1=O	-4	0	-2	-7	-3
Cc1cc(Nc2cccc(Cl)c2)nc(NCc2ccccc2)n1	22*	0	-5	8	1
Cc1ccc(O)c(-c2cc(C(=O)Nc3cccnc3)[nH]n2)c1	3	0	4	-2	-2
Cc1nonc1C(=O)N/N=C/c1ccc(O)c(O)c1	-7	.	-5	-2	-1
CC(C)NC(=O)Nc1cccc2c1O[C@H](CN(C)C(=O)OC(C)(C)C)[C@@H](C)CN(C)C2=O	.	0	.	.	.
COCC(=O)Nc1ccc2c(c1)OC[C@@H](C)N(Cc1ccccc1OC)C[C@@H](C)[C@@H](OC)CN(C)C2=O	.	0	.	.	.
CCN(CC)CCNc1ncnc2c1sc1nc(N3CCOCC3)c3c(c12)CC(C)(C)SC3	7	.	-7	3	18*
Cc1nc2c(C(=O)NCCC(C)C)c[nH]n2c(=O)c1Cc1ccccc1F	-4	.	11	30*	0
O=C(COc1ccc(Cl)cc1Cl)NN1C(=O)/C(=C\c2ccc(Cl)cc2)SC1=S	-5	0	-3	33*	3
COc1ccc(NC(=O)c2cccc3c2C(=O)c2ccc(-c4ccc(F)cc4OCc4ccccc4)cc2S3(=O)=O)cc1	9	1	5	30*	3
c1ccc(CC2CCN(C3=Nc4cccc5cccc3c45)CC2)cc1	7	.	39*	-2	-8
C[C@H]1CCCCO[C@@H](CN(C)C(=O)Nc2ccccc2)[C@@H](C)CN([C@@H](C)CO)C(=O)c2cc(NS(=O)(=O)c3ccc(F)cc3)ccc2O1	.	0	.	.	.
COc1ccc(-c2[nH]c(-c3ccc(C(=O)O)cc3)nc2-c2ccccc2)cc1	4	.	-4	7	1
O=C1c2ccccc2C(=O)C12OC2c1ccc(Cl)cc1Cl (stereo not drawn)	-9	1	-1	-2	7.2*
CN(C)c1ccc(/C=C/c2ccc3c4ccccc4ccc3[n+]2-c2ccccc2)cc1	37*	0	-6	16	-3
COc1cccc(N2CC(C(=O)Nc3nnc(SCC(=O)c4ccccc4)s3)CC2=O)c1 (stereo not drawn)	-3	0	8	9	-1
COc1ccc(-n2nc3c(N4CCC(C(=O)NCc5ccco5)CC4)nnc(C)c3c2C)cc1	9	.	9	11	-5
CCN(CC)CCOC(=O)c1ccc(NC(=O)CCCN2C(=O)S/C(=C/c3ccc(OC)cc3)C2=S)cc1	2	.	68*	11	-5
COc1cc(C#Cc2ccc3cc(CCO)oc(=O)c3c2)cc(OC)c1	12	0	7	-14	4
Cc1ccc(/C=C2/SC(=S)N(c3ccc(S(=O)(=O)Nc4nccs4)cc3)C2=O)cc1	11	0	12	62*	4
Cc1ccc(NC(=O)Cn2c(O)c(N=NC(=O)c3cc4ccccc4cc3O)c3ccccc32)cc1	-2	0	-10	46*	2
C[C@@H]1CN([C@H](C)CO)C(=O)Cc2cc(NS(=O)(=O)c3ccc(Cl)cc3)ccc2O[C@@H]1CN(C)C(=O)Nc1ccc2c(c1)OCO2	.	-1	.	.	.
Cc1ccccc1CN(C)CCS(=O)(=O)c1cc(Cl)ccc1Cl	23*	0	6	-5	-4
SMILES	ABHD5-PLIN5 inh	XiGFP reactiv	Rpn11 inh	NadD inh	Rin1 Abl inh
O=C(/C=C/c1ccco1)N1CCN(c2ncccn2)CC1	0	0	-10	0	-7
COCCCNC(=O)C1c2ccccc2Oc2ccccc21	3	0	-4	-4	-1
O=C(C[C@@H]1CC[C@H]2[C@@H](COC[C@@H](O)CN2Cc2cccc(C(F)(F)F)c2)O1)NCc1ccc(F)cc1	.	0	.	.	.
O=C1CCSC2=C1SCc1sccc12	22*	0	.	2	.
O=C(Nc1ccc(C(F)(F)F)cc1)c1ccc(NC(=O)C2CCCO2)cc1 (stereo not drawn)	-1	.	94*	0	-2
Cn1cnnc1SCc1ccc(C(=O)N=Nc2c(O)n(Cc3ccc(Cl)cc3)c3ccccc23)cc1	22	0	-7	35*	-6
O=[N+]([O-])c1ccc(/C=C/C2=NN(c3ccccc3)C(c3ccco3)C2)cc1 (stereo not drawn)	17	89*	.	11	1
COc1cccc(NC(=O)C[C@H]2CC[C@@H]3[C@H](COc4ccc(NC(=O)C5CCCC5)cc4C(=O)N3C)O2)c1	.	0	.	.	.
COc1cc(/C=C(\C#N)c2nc3ccccc3o2)ccc1O	-4	18*	.	0	-5
Cc1cc(C)cc(OCC(=O)Nc2ccc3c(c2)C(=O)c2ccccc2C3=O)c1	-3	0	10	31*	2
C[C@@H]1CN([C@@H](C)CO)C(=O)Cc2cc(NC(=O)Nc3ccc4c(c3)OCO4)ccc2O[C@H]1CN(C)S(=O)(=O)c1cccs1	.	0	.	.	.
COc1cccc2c1C(=O)c1c(O)c3c(c(O)c1C2=O)C[C@@](O)(C(=O)CO)C[C@@H]3O[C@H]1C[C@H](N)[C@@H](O)[C@H](C)O1	6	.	-60	57*	-18
C[n+]1c(-c2ccccc2)cc2c(=Cc3ccc([N+](=O)[O-])cc3)c3ccccc3n21	-22	0	6	11	7
CO[C@H]1CN(C)C(=O)c2ccc(NC(=O)CC(F)(F)F)cc2OC[C@@H](C)N(CC2CC2)C[C@@H]1C	.	0	.	.	.
COc1ccccc1NC(=O)N1CC[C@@H]2[C@H]1c1cc(C#Cc3ccc(F)cc3)ccc1N(C)[C@@H]2CO	.	0	.	.	.
CCS(=O)(=O)c1ccc(N=Nc2ccc(O)c3ncccc23)c(OC)c1	11	0	50*	17	7
COc1cccc(-c2c(C(=O)N/N=C(\C)c3ccco3)nnn2-c2nonc2N)c1	-1	0	10	0	-1
CN(C)c1ccc(/C=C(/C#N)C(=O)NCc2ccccc2)o1	7	17*	.	9	-33
Nc1ccc(C(=O)N/N=C\c2cc(N=Nc3cccc4ccccc34)ccc2O)cc1	-2	.	1	41*	2
